Source: ChEMBL document CHEMBL3525903 (Drug Metab Dispos, 2013)

Key:
[1] = tested on: P-glycoprotein; experiment: Permeability assessed as human P-glycoprotein-mediated transport across basolateral to apical side expressed in pig LLC-PK1 cells at 500 uM by liquid scintillation counting; assay type: ADME, cell-based
[2] = tested on: P-glycoprotein; experiment: Permeability assessed as human P-glycoprotein-mediated transport of basolateral to apical side in pig LLC-PK1 cells by measuring nontransporter-related passive membrane permeability by Transwell experiment/liquid scintillation counting; assay type: ADME, cell-based; conditions: read-out: permeability
[3] = Inhibition of human P-glycoprotein expressed in pig LLC-PK1 cells assessed as reduction of [3H]digoxin substrate transport from basolateral to apical side by liquid scintillation counting; assay type: ADME, cell-based
[4] = Permeability assessed as human P-glycoprotein-mediated transport across basolateral to apical side expressed in pig LLC-PK1 cells by measuring membrane permeability time by Transwell experiment/liquid scintillation counting; assay type: ADME, cell-based
[5] = tested on: P-glycoprotein; experiment: Permeability assessed as human P-glycoprotein-mediated active membrane transport by measuring apical to basolateral side expressed in pig LLC-PK1 cells by Transwell experiment/liquid scintillation counting; assay type: ADME, cell-based; conditions: read-out: permeability
[6] = tested on: P-glycoprotein; experiment: Permeability assessed as human P-glycoprotein-mediated transport across apical to basolateral side expressed in pig LLC-PK1 cells by Transwell experiment/liquid scintillation counting; assay type: ADME, cell-based
[7] = target: T1, OCTN1 (SLC22A4) (Homo sapiens, UniProt Q9H015); experiment: Inhibition of OCTN1 (unknown origin) expressed in HEK293 cells assessed as reduction of [3H]ergothioneine substrate uptake at 100 uM by liquid scintillation counting; assay type: cell-based; conditions: HEK293 cells expressing OCTN1, probe [3H]ergothioneine
T1 sequence (Q9H015 whole entry): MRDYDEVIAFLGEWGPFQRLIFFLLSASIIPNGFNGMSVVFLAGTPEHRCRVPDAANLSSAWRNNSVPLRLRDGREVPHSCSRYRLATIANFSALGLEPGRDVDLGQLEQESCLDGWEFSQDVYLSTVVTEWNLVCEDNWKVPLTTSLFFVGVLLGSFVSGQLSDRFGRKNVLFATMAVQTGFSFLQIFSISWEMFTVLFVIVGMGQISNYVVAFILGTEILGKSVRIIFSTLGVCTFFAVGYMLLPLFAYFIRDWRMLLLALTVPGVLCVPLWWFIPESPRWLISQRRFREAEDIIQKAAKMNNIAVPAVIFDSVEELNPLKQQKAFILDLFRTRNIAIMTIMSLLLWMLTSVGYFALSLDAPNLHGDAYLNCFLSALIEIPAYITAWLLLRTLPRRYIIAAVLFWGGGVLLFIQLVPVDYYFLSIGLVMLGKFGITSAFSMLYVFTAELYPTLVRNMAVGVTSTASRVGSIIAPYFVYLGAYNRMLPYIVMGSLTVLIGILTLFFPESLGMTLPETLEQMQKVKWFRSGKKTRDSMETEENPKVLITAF
How it was run: (§1)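 HEK293 cells transiently transfected with OAT, OATP or OCT plasmid (FuGENE6; 24 h, then 24 h more with sodium butyrate), or stable OCTN1/OCTN2 lines; vector-transfected cells as control. Washed, preincubated 15–60 min at 37 °C in modified Krebs-Henseleit/25 mM HEPES buffer. Uptake of radiolabelled substrate, 100 µM inhibitor. Cells lysed in NaOH and counted by scintillation; counts normalised to medium radioactivity and Lowry protein; vector uptake subtracted.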

[8] = tested on: P-glycoprotein; experiment: Permeability assessed as human P-glycoprotein-mediated active membrane transport by measuring basolateral to apical side expressed in pig LLC-PK1 cells by Transwell experiment/liquid scintillation counting; assay type: ADME, cell-based; conditions: read-out: permeability
[9] = tested on: P-glycoprotein; experiment: Permeability assessed as human P-glycoprotein-mediated of transport of basolateral to apical side expressed in pig LLC-PK1 cells by Transwell experiment/liquid scintillation counting; assay type: ADME, cell-based
[10] = Inhibition of human P-glycoprotein expressed in pig LLC-PK1 cells assessed as reduction of [3H]digoxin substrate transport by liquid scintillation counting; assay type: ADME, cell-based
How it was run: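 P-gp-expressing and parental LLC-PK1 monolayers were grown on transwell inserts for 6–7 days to confluence and switched to serum-free M199 1 h before assay. [3H]digoxin was given apical-to-basal or basal-to-apical, with inhibitor in both chambers, at 37 °C, solvent ≤0.5%. Receiver samples were scintillation-counted and Papp taken from the linear phase. Results are % of control BtoA transport, mean ± S.D., n≥3.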

[11] = target: T2, Solute carrier organic anion transporter family member 1B3 (Homo sapiens, UniProt Q9NPD5); experiment: Inhibition of OATP1B3 (unknown origin) expressed in HEK293 cells assessed as reduction of [3H]CCK8 substrate uptake at 100 uM by liquid scintillation counting; assay type: ADME, cell-based; conditions: hek293, 100 µM; how it was run: as §1
T2 sequence (Q9NPD5 whole entry): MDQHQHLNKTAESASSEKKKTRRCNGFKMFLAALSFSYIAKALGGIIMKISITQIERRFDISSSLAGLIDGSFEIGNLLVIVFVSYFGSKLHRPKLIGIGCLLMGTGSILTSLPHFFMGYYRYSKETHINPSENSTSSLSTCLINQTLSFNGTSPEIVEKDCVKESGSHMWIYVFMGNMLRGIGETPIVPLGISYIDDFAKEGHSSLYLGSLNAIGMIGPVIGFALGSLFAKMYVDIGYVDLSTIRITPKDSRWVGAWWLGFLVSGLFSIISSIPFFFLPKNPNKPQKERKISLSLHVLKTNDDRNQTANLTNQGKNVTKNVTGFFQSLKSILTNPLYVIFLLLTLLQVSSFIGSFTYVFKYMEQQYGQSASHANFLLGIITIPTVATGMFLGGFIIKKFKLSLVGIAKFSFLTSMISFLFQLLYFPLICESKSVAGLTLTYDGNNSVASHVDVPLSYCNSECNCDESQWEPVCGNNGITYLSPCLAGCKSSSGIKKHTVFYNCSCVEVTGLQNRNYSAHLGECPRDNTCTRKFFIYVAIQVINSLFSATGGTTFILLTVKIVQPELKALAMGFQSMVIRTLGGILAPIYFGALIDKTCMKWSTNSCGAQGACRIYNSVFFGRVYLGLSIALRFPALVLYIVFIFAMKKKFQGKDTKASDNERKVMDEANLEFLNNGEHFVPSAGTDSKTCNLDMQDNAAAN

CC#CCn1c(N2CCC[C@@H](N)C2)nc2c1c(=O)n(Cc1nc(C)c3ccccc3n1)c(=O)n2C [LINAGLIPTIN]
Papp B→A at 500 µM [1]: 15.7 ×10⁻⁶ cm/s
Papp B→A [2]: 14.7 ×10⁻⁶ cm/s
IC50 [3]: 66.1 µM
Time [4]: 2.71 h
Papp A→B [5]: 25.1 ×10⁻⁶ cm/s
Km [6]: 220 µM
inhibition at 100 µM [7]: 19.4%
Papp B→A [8]: 27.4 ×10⁻⁶ cm/s
Km [9]: 154 µM
inhibition (INH) [10]: Dose-dependent effect
inhibition (INH) [11]: 3.39%
